Source: PubChem
An excerpt weighted towards active compounds, which were near 2.9% of everything screened.
CHO-K1 Ca PAM: counter-screen for M1 PAMs: effect in parental CHO-K1 cells. activation, % at 3 µM. ATP EC20, Fluo-8 calcium fluorescence; 0% at ATP EC20, 100% at ATP max. actives 0.02% (n = 360,000);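 active = activation above the run cutoff, the mean activation of all test compounds plus 3 SD, cut at about 40% in these data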;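 also: peak over basal fluorescence ratio in a 140 s read after ATP addition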
OX1R antag-1: OX1R (human) antagonism. actives 1.8% (n = 330,000). inhibition, % at 6.6 µM. OX1R-expressing cells, FRET antagonist read-out; in the data active = inhibition mostly above about 38%, no sharp cut-off; inactive = mostly below about 40%;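 also: 0% = agonist challenge alone and 100% = reference antagonist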
Target sequence (O43613 whole entry, looked up): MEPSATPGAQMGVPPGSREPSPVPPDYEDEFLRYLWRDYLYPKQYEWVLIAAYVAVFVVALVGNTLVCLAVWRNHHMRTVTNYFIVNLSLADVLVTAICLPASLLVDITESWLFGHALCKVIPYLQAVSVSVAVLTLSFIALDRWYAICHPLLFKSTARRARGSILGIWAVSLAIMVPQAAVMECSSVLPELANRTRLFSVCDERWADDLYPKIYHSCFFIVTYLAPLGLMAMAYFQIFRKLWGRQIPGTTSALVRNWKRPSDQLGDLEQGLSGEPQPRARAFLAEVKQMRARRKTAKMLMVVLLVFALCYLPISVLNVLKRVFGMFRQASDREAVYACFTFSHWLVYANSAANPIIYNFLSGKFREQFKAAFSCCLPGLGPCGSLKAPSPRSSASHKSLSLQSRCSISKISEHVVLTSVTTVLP
CHO-K1 Ca ag: nonselective activator or artifact in parental CHO-K1 cells | Fluo-8 calcium fluorescence; scaled to maximal ATP response, vehicle zero | activation, % at 3 µM | actives 0.48% (n = 360,000); in the data active = activation above about 15%;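 also: untransfected CHO-K1 host cells lacking M1 receptor as counterscreen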
OX1R antag-2: antagonists of human orexin 1 receptor. O43613. CHO/OX1R cells, Fluo-8 calcium fluorescence, orexin A. inhibition, % at 5 µM. actives 0.43% (n = 330,000). AID 434989;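 active = inhibition above its plate's threshold, mean inhibition of all tested compounds on the plate plus 3 SD, cut at about 37% in these data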;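 also: 0% = orexin A challenge wells and 100% = SB-334867-A antagonist wells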
CHO parental Ca: counter-screen: ATP calcium response change in parental CHO cells. inhibition, % at 5.6 µM. parental CHO-K1, ATP-induced calcium, Fluo-8 fluorescence. actives 0.63% (n = 330,000);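 active = inhibition above that plate's mean sample inhibition plus 3 SD, cut at about 26% in these data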;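 also: 0% = ATP-challenged DMSO wells and 100% = DMSO wells without ATP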
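Material – parental CHO cells · Reagent – ATP stimulus · Compound – single nominal dose of 5.6 µM per compound · Detection – Fluo-8 fluorescence · Read-out basis – percent inhibition of calcium signal · Controls – ATP-challenged DMSO wells low, unchallenged DMSO wells high · Repeats – no replicates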
CHO-K1 Ca antag: M1 antagonist counterscreen hit in parental CHO-K1 cells. ATP-induced calcium, Fluo-8 fluorescence. inhibition, % at 3 µM. actives 0.6% (n = 360,000);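 active = inhibition above a per-plate cutoff, the plate's mean sample inhibition plus 3 SD, cut at about 24% in these data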;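 also: 0% = DMSO plus EC80 ATP and 100% = DMSO alone without ATP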
Active calls of the source: *; x = no result given.

SMILES	CHO-K1 Ca PAM	OX1R antag-1	CHO-K1 Ca ag	OX1R antag-2	CHO parental Ca	CHO-K1 Ca antag
COc1cc(N2N=C(c3ccccc3)CC2c2ccccc2)c(C=O)cc1C=O (centres undefined)	-3	5	1	-19	-12	7
CCOc1cc(N(CC)CC)ccc1/C=C(/C#N)c1nc2ccccc2[nH]1	-8	71*	19*	109*	70*	21
Cc1ccc(Nc2ccc(C(=O)O)cc2[N+](=O)[O-])cc1	-9	3	0	-21	-5	-10
CN(CC(=O)Nc1ccc(F)c(F)c1F)C(=O)C1(c2ccccc2)CC1	7	x	2	x	x	24*
COc1ccc(-c2cc(C(=O)OCC(=O)Nc3ccc4c(c3)OCO4)c3ccccc3n2)cc1	20	65*	1	-8	-10	-7
O=C(/C=C/[C@H]1O[C@@H](n2ccc(=O)[nH]c2=O)[C@H](O)[C@@H]1O)NCc1ccccc1	-10	x	0	x	x	6
COc1cc2c(C(=O)N(C)c3ccc(F)cc3)cn(C)c(=O)c2cc1OC	17	-1	3	-24	-12	-13
CCN(CC)C(=O)Oc1ccc(Cl)c2cccnc12	4	28	-1	2	4	-9
COc1ccc(NC2CCCN(C(=O)c3cn(C)c4ccccc34)C2)cc1 (centres undefined)	1	38*	1	-6	-20	-14
Cn1c(O)c(N=NC(=O)CNC(=O)c2ccccc2)c2ccccc21	15	48*	1	-16	-13	-15
Cc1ccnc(N2C(=O)c3ccccc3C2=O)c1	17	-9	0	-8	-4	-4
Cc1cc(C)c2sc(NC(=O)c3ccc([N+](=O)[O-])o3)nc2c1	13	10	1	-19	-9	-1
Cc1ccc(S(=O)(=O)Nc2ccc3c(c2)n(C)c(=O)n3C)c(C)c1	-3	30	4	5	-1	5
COc1ccc(CCNC(=O)CCOc2ccc(C(C)(C)C)cc2)cc1OC	13	20	3	-19	-27	-5
Cc1ccc(C(=O)NC(C(=O)OCc2cn3cc(Cl)ccc3n2)C(C)C)cc1 (centres undefined)	13	10	1	-24	-30	-25
C/C(=N\O)C(=O)NCc1ccncc1	-10	13	0	-13	-12	25*
O=C(NCc1n[nH]c(=S)n1-c1cccc(C(F)(F)F)c1)c1ccc(S(=O)(=O)N2CCCC2)cc1	17	50*	0	9	-4	1
CCOC(=O)C1(CCCc2ccccc2)CCN(C(=O)CCC2=NNC(=O)CC2)CC1	3	10	25*	-15	-16	17
COc1ccc(S(=O)(=O)N2CCN(C(=O)c3cccnc3)CC2)cc1OC	9	-7	1	-22	0	-10
Cn1cc([N+](=O)[O-])c(C(=O)NCC(=O)O)n1	-9	24	-1	-2	11	-5
CCOC(=O)C1=C(COC(=O)CSc2ccc(C)cc2)NC(=O)NC1C (centres undefined)	11	-1	3	-20	-13	-14
O=C(NC(=S)NC1CCS(=O)(=O)C1)c1ccccc1 (centres undefined)	19	17	0	-6	4	-6
COc1ccc(NC(=O)c2c(OC)cccc2OC)c(OC)c1	-11	46*	0	-34	-22	10
COc1cc(CCC(=O)OCC(=O)Nc2sccc2C(N)=O)cc(OC)c1OC	-16	x	14	x	x	39*
CN(Cc1ccccc1)S(=O)(=O)c1ccc(N2CCCC2=O)cc1	1	0	16*	8	-7	23
COc1ccc(-c2cc(=O)c3ccccc3o2)cc1	12	67*	1	-17	-19	0
COc1ccc2ccccc2c1/C=N/NC(=O)c1cccc(C)c1	9	22	0	-14	-6	-13
CCCCCCCCCCCCCCCC[n+]1ccc(/C=N/O)cc1	32	38	0	58*	80*	-16
COC(=O)CSc1nc2ccc(C)cc2[nH]1	-7	-2	0	0	2	-4
N#C/C(=C\c1cc2c(cc1Br)OCO2)C(=O)NCC1CCCO1 (centres undefined)	6	3	0	-13	-9	-1
